Screening data: PubChem BioAssay, several laboratories
This is a sample that favours compounds with a hit; in the whole collection about 6.5% have one here.
PostGolgi yeast = growth inhibition of a yeast mutant, post-Golgi transport screen | AID 739 | post-Golgi transport phenotypic cell assay | inhibition, % at 10 µM | actives 0.9% (n = 98,000);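 further: yeast cells grown in 1536-well plates; yeast grown about 18 h at 30C before absorbance read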
PTK2B oligo ant = Pyk2 (human) oligomerization antagonism | z-score (the deposit names both 25 µM and 10 µM) | Q14289 | Q293 cells, Pyk2 FERM NanoBiT luminescence; active compounds read low | actives 0.83% (n = 99,000) | AID 1347419;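 active means Z-score of -3 or lower, scaled per plate to the spread of control and sample wells; inactive means z-score above -3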;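 further: negative z-score means lost luminescence so less FERM oligomerization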
Target sequence (Q14289 whole entry, looked up): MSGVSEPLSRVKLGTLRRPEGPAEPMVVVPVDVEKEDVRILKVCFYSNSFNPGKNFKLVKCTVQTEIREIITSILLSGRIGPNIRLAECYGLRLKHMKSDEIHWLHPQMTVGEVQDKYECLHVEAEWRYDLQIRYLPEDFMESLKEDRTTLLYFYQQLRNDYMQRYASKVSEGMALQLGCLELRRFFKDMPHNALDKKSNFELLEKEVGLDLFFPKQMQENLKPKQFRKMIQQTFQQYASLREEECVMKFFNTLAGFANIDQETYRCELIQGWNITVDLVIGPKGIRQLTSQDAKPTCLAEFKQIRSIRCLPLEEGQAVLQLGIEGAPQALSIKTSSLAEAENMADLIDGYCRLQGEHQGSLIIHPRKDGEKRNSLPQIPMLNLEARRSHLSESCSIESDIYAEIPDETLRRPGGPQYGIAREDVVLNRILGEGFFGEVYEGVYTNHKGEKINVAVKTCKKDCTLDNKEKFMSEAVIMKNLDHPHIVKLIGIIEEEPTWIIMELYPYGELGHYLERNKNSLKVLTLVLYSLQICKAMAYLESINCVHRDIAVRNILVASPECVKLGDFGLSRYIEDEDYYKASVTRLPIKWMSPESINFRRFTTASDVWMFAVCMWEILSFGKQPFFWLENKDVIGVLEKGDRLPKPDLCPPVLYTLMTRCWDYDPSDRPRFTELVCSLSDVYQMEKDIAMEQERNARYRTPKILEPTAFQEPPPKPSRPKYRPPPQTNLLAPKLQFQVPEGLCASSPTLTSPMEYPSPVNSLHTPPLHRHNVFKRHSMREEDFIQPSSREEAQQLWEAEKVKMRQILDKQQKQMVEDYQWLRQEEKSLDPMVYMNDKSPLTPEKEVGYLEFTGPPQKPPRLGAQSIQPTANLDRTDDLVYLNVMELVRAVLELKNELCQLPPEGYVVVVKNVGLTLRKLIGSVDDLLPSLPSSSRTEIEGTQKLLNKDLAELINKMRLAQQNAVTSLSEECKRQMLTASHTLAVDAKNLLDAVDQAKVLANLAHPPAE
PostGolgi ctrl = yeast control strain growth, post-Golgi counter-screen. efflux-deficient yeast background strain, growth absorbance A615, 16 h. inhibition, % at 10 µM. actives 5% (n = 98,000). AID 738
tolC growth inh = blocks growth of E. coli BW25113 tolC mutant. OD615. growth inhibition, % at 10 µM (by protocol). actives 2.2% (n = 65,000). AID 573;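 active means growth inhibition at or above a cutoff equal to the mean over every tested compound plus 3 SD, cut at about 60% in these data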;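 further: growth measured after 20 h incubation at 37 °C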
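signal = optical density read at 615 nm | test system = E. coli ΔtolC::kan strain BW25113 | timing = 20 h compound exposure of bacteria at 37 °C | buffer or medium = LB medium plus 50 µg/mL kanamycin | compound dosing = 10 µM final, single dose | evaluation = % inhibition of E. coli growth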
Calb biofilm kill = kills Candida albicans biofilms. inhibition, % at 6 µM. actives 0.14% (n = 85,000). AID 834. C. albicans biofilm + clotrimazole, Alamar Blue;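 active means inhibition above 20%; inactive means inhibition below 20%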;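 further: preformed 24 hr biofilms exposed to compound for 48 hr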
Ecoli WT expand = E. coli BW25113 growth inhibition, expanded screen; OD600 absorbance; growth inhibition, % at 100 µM; actives 0.15% (n = 98,000); AID 710;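 active means growth inhibition above about 50% at one test dose, limit read from the data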;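 further: growth measured after 20 h incubation at 37 °C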
A number is an active result; – = inactive; · = no result given. Unless noted, no stated cut-off is given here; in the data, active means inhibition above about 30%; inactive means the rest.

SMILES	PostGolgi yeast	PTK2B oligo ant	PostGolgi ctrl	tolC growth inh	Calb biofilm kill	Ecoli WT expand
CN1C(=O)/C(=C/c2cn(CC(=O)N3CCCCC3)c3ccccc23)c2ccccc21	–	·	52	·	–	–
CCn1cc([N+](=O)[O-])c(C(=O)Nc2ccc3c(c2)OCCO3)n1	–	–	33.4	·	·	–
Oc1ccc(/C=C/c2nc(-c3ccccc3O)n(-c3ccccc3)n2)cc1	–	–	38	·	·	–
Cc1ccc2cc(C#N)c(N3CCCC3)nc2c1C	–	–	47.4	–	–	–
Cc1cc(C)nc(SCNC(=O)c2ccc(F)cc2)n1	32	–	–	–	–	–
COc1cccc(C2C(=O)N(C3CCCCC3)CC(=O)N2Cc2ccc(F)cc2)c1 (stereo not drawn)	–	–	–	·	–	–
CCOC(=O)N1CCC(Nc2c(NCCCOC)c(=O)c2=O)CC1	–	–	47	–	–	–
COc1ccc(C(=O)Nc2ccc(Cl)cc2C(=O)N2CCCC(C)C2)cc1 (stereo not drawn)	65	–	–	·	·	–
CCOc1ccc(S(=O)(=O)Nc2ccccc2C(=O)NCc2ccco2)cc1	–	–	–	–	–	–
Cn1c(=O)c2c(SCC(=O)N3CCC(Cc4ccccc4)CC3)nc(C3CC3)nc2n(C)c1=O	·	·	·	–	–	·
CCOC(=O)N1CCN(C(=O)Cc2ccsc2)CC1	–	–	–	–	–	–
CCOc1ccc2nc(NC(=O)CN3CCC(n4nnc5cc(C(F)(F)F)ccc54)CC3)sc2c1	–	–	35	·	–	–
CCOC(=O)N1CCC(NC(=O)c2ccc(CS(=O)(=O)c3ccc(OC)cc3)o2)CC1	–	·	–	–	–	–
OC(COc1ccc2cc(Br)ccc2c1)CN1CCCC1 (stereo not drawn)	–	–	–	–	–	–
O=C(CSc1ncnc2c1oc1ccccc12)NCc1ccco1	·	–	·	·	–	·
O=C(COc1ncnc2ccc(Br)cc12)NCc1ccc2c(c1)OCO2	–	–	–	·	·	–
COc1cccc(N(C(=O)Cn2nnc(-c3ccc(C)o3)n2)C(C(=O)NC(C)(C)C)c2cccs2)c1 (stereo not drawn)	·	–	·	·	–	·
CS(=O)(=O)N(CC(O)CON=C1c2ccccc2-c2ccccc21)c1ccc(F)cc1 (stereo not drawn)	–	–	–	·	–	–
Fc1ccc(CNc2nc(-c3ccco3)cc(C(F)(F)F)n2)cc1	–	–	–	62	·	–
Cc1cc(=O)oc2ccc(OCC(=O)N(Cc3ccc(F)cc3)Cc3ccco3)cc12	–	–	44	–	–	–
O=C(NCCc1csc(-c2ccc(C(F)(F)F)cc2)n1)c1cccs1	–	·	82	·	–	–
COc1ccc(-c2cc3nc(C)cc(NCCO)n3n2)cc1	–	–	–	–	–	–
COc1ccc(OCCSc2nnc3sc4ccccc4n23)cc1	38	–	–	–	–	–
O=C(COC(=O)c1cccnc1Cl)c1cccc(Cl)c1	–	–	–	·	–	–
O=C(c1ccc(F)cc1)N1CCCCC(Sc2nnnn2-c2ccccc2)C1=O (stereo not drawn)	–	–	45	·	–	–
SMILES	PostGolgi yeast	PTK2B oligo ant	PostGolgi ctrl	tolC growth inh	Calb biofilm kill	Ecoli WT expand
COC(=O)c1ccc(NC(=O)CSc2nnc(-c3ccccc3)n2C)cc1	·	–	·	·	–	·
c1ccc2c(c1)ncn2CCC1CCCCC1	–	–	80.5	–	–	–
Cc1cc(NC(=O)c2cc(S(=O)(=O)N3CCCCC3)ccc2C)n(-c2ccccn2)n1	–	–	–	–	–	–
Cc1ccc(CNC(=O)c2sccc2-n2cccc2)cc1	–	–	30	–	–	–
O=C(CC(c1ccco1)C1CCCCC1=O)c1ccccc1 (stereo not drawn)	–	–	–	·	–	–
C=CCc1c(C)nc2c(C(=O)O)cnn2c1C	–	–	31	–	–	–
CC1(C)N(OCc2ccccc2)C(=O)C(=O)N(OCc2ccccc2)C1(C)C	–	–	–	·	–	–
Cc1c(C#N)c(N=CN(C)C)c(C(=O)c2ccccc2)n1-c1ccc(Br)cc1	–	–	43	·	–	–
CCOC(=O)c1cccc(NC(=O)c2cccnc2)c1	–	–	–	–	–	–
CCCc1nnc(SCC(=O)N2CCCC(C)C2)n1CC1CCCO1 (stereo not drawn)	–	–	–	·	–	–
Cc1cc(C)c2nc(N3CCCC(C(=O)N4CCN(c5ncccn5)CC4)C3)sc2c1 (stereo not drawn)	–	–	67	·	–	–
O=C(/C=C/c1cccs1)Nc1nc(-c2ccccc2)cs1	–	–	33.0	·	·	–
CC(/C=C/C=C/c1ccccc1)=N/NC(=O)CNc1ccccc1C	·	–	·	·	·	·
Cc1ccc(OCc2nc(-c3ccccn3)no2)cc1	–	–	–	·	–	–
O=C(N=Nc1c(O)[nH]c2ccc(Br)cc12)c1ccccc1-n1cccc1	–	–	37	·	·	–
O=C(NCc1ccco1)c1ccc(S(=O)(=O)N2CCOCC2)cc1	–	–	–	·	–	–
CCOC(=O)CSC1=C(C#N)C(c2ccccc2F)C(C(C)=O)=C(C)N1 (stereo not drawn)	–	–	–	–	–	–
CCn1nc(C(=O)Nc2cccc3ccccc23)c(Cl)c1Cl	–	–	–	·	·	–
COc1ccc(Cl)cc1NC(=S)N1CCN(C(=O)c2ccco2)CC1	–	–	–	·	·	–
Cc1ccc(Sc2nc3c(c(=O)[nH]c(=O)n3C)n2CCc2ccccc2)cc1	–	·	35	·	–	–
COC(=O)Nc1ccc(S(=O)(=O)N2CCN(c3ccc(F)cc3)CC2)cc1	–	–	38	–	–	–
O=C(Nc1ccc(Cl)c(Cl)c1)OCc1cncs1	–	–	–	·	–	–
Cc1ccc(O)c(NC(=S)NC(=O)c2ccc(-c3ccc(Cl)cc3)o2)c1	·	–	·	·	·	·
CCCCN(CCCNC(=O)c1c(C)cc(=O)oc1C)c1ccccc1	–	–	32	–	–	–
Brc1ccc2c(c1)OCCOCCOc1cc(Br)ccc1OCCOCCOCCO2	–	–	68	·	·	–
SMILES	PostGolgi yeast	PTK2B oligo ant	PostGolgi ctrl	tolC growth inh	Calb biofilm kill	Ecoli WT expand
c1ccc(-c2ccc(OCCOCCn3cncn3)cc2)cc1	–	–	44	–	–	–
COc1ccc(OCc2nc(N)nc(Nc3ccc(C)cc3)n2)cc1	–	–	53	·	–	–
CCn1cc(SCC(=O)NCc2ccc3c(c2)OCO3)c2ccccc21	–	·	36	–	–	–
CCCOc1cc(N(CC)CC)ccc1/C=C(/C#N)c1nc2ccc(C)cc2[nH]1	–	–	–	·	·	–
COC(=O)N1CC(=O)N(OC)C1c1ccc(Cl)cc1Cl (stereo not drawn)	–	–	–	–	–	–
O=S(=O)(Nc1nc2ccccc2nc1N1CCN(c2ccccn2)CC1)c1ccc(Cl)cc1	–	–	57	83	·	–
Cc1ccc(OCc2nc(-c3ccccn3)no2)c(Br)c1	–	–	34.4	–	–	–
COc1ccc(S(=O)(=O)Nc2ccc(NC(C)=O)cc2)cc1	–	–	–	·	–	–
